From ChEMBL document CHEMBL4257566, “Design, synthesis and structure-based optimization of novel isoxazole-containing benzamide derivatives as FtsZ modulators” (Eur J Med Chem, 2018)
Values after ≈ are worked out from the molar mass of the structure shown.

Experiments:
Staphylococcus aureus [1] = experiment: Antibacterial activity against methicillin-resistant Staphylococcus aureus ATCC 43300 after 24 hrs by broth microdilution based CLSI method; assay type: functional; conditions: ATCC 43300, 24 h
Bacillus pumilus = experiment: Antibacterial activity against Bacillus pumilus CMCC63202 after 24 hrs by broth microdilution based CLSI method; assay type: functional; conditions: CMCC63202, 24 h
Pseudomonas aeruginosa = experiment: Antibacterial activity against Pseudomonas aeruginosa ATCC 27853 after 24 hrs by broth microdilution based CLSI method; assay type: functional; conditions: ATCC 27853, 24 h
Bacillus subtilis [2] = experiment: Antibacterial activity against Bacillus subtilis ATCC 9372 after 24 hrs by broth microdilution based CLSI method; assay type: functional; conditions: ATCC 9372, 24 h
Escherichia coli = experiment: Antibacterial activity against Escherichia coli ATCC 25922 after 24 hrs by broth microdilution based CLSI method; assay type: functional; conditions: ATCC 25922, 24 h
Staphylococcus aureus [3] = experiment: Antibacterial activity against clinical isolate of penicillin-resistant Staphylococcus aureus after 24 hrs by broth microdilution based CLSI method; assay type: functional
Staphylococcus aureus [4] = experiment: Antibacterial activity against Staphylococcus aureus ATCC 25923 after 24 hrs by broth microdilution based CLSI method; assay type: functional; conditions: ATCC 25923, 24 h
HeLa = experiment: Cytotoxicity in human HeLa cells assessed as reduction in cell viability after 36 hrs by MTT assay; assay type: cell-based
Method in brief: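 HeLa cells seeded at 10⁴ cells/well and left overnight, then exposed to compound for 36 h. MTT (5 mg/mL solution) added for 4 h at 37 °C, medium replaced by DMSO for 10 min, absorbance read at 570 nm.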

Bacillus subtilis [5] = experiment: Potency index, ratio of PC190723 MIC to test compound MIC for antibacterial activity against Bacillus subtilis ATCC 9372 after 24 hrs by broth microdilution based CLSI method
Staphylococcus aureus [6] = experiment: Antibacterial activity against Staphylococcus aureus; assay type: functional
Method in brief: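 CLSI broth microdilution: log-phase bacteria added to 2-fold serial dilutions (64 to 0.125 µg/mL) in cation-adjusted Mueller-Hinton broth, incubated aerobically 24 h at 37 °C. MIC read by turbidity as the last well showing no growth.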

Structure (SMILES)	MIC (Staphylococcus aureus [1]) [µg/mL]	MIC (Bacillus pumilus) [µg/mL]	MIC (Pseudomonas aeruginosa) [µg/mL]	MIC (Bacillus subtilis [2]) [µg/mL]	MIC (Escherichia coli) [µg/mL]	MIC (Staphylococcus aureus [3]) [µg/mL]	MIC (Staphylococcus aureus [4]) [µg/mL]	IC50 (HeLa) [µg/mL]	Ratio (Bacillus subtilis [5])	MIC (Staphylococcus aureus [6]) [µg/mL]
Cc1cc(C(C)(C)C)cc(C)c1-c1cc(COc2ccc(F)c(C(N)=O)c2F)no1	2 (≈ 4.83 µM)	0.06 (≈ 0.145 µM)	> 64	> 64	> 64	2 (≈ 4.83 µM)	1 (≈ 2.41 µM)	> 128		
CCCCc1ccc(-c2cc(COc3ccc(F)c(C(N)=O)c3F)on2)cc1	2 (≈ 5.18 µM)	0.25 (≈ 0.647 µM)	> 64	0.03 (≈ 0.0776 µM)	> 64	> 64	> 64		>16	
NC(=O)c1c(F)ccc(OCc2ccccc2)c1F										32 (≈ 122 µM)
CC(C)(C)c1ccc(-c2ccc(CNC(=N)N)cc2)cc1										1 (≈ 3.55 µM)
NC(=O)c1c(F)ccc(OCc2cc(-c3cccc(Cl)c3)no2)c1F	> 64	> 64	> 64	8 (≈ 21.9 µM)	> 64	> 64	> 64			
NC(=O)c1c(F)ccc(OCc2cc(/C=C/c3ccccc3)no2)c1F	> 64	> 64	> 64	8 (≈ 22.5 µM)	> 64	> 64	> 64			
NC(=O)c1c(F)ccc(OCc2nc3cc(Cl)cnc3s2)c1F	1 (≈ 2.81 µM)	0.5 (≈ 1.41 µM)	> 64	0.5 (≈ 1.41 µM)	> 64	1 (≈ 2.81 µM)	1 (≈ 2.81 µM)			1 (≈ 2.81 µM)
COc1cc(-c2cc(COc3ccc(F)c(C(N)=O)c3F)on2)cc(OC)c1OC	> 64	> 64	> 64	> 64	> 64	> 64	> 64			
COc1cccc(-c2cc(COc3ccc(F)c(C(N)=O)c3F)no2)c1	> 64	> 64	> 64	64 (≈ 178 µM)	> 64	> 64	> 64			
CC(C)(C)c1ccc(-c2cc(CCOc3ccc(F)c(C(N)=O)c3F)no2)cc1	> 64	> 64	> 64	> 64	> 64	> 64	> 64			
N#Cc1ccc(-c2cc(COc3ccc(F)c(C(N)=O)c3F)on2)cc1	> 64	> 64	> 64	64 (≈ 180 µM)	> 64	> 64	> 64			
CN(C)c1ccc(-c2cc(COc3ccc(F)c(C(N)=O)c3F)on2)cc1	> 64	> 64	> 64	> 64	> 64	> 64	> 64			
NC(=O)c1c(F)ccc(OCc2cc(-c3ccccc3Cl)no2)c1F	> 64	16 (≈ 43.9 µM)	> 64	8 (≈ 21.9 µM)	> 64	> 64	> 64			
NC(=O)c1c(F)ccc(OCc2cc(-c3cccc(Cl)c3)on2)c1F	> 64	> 64	> 64	8 (≈ 21.9 µM)	> 64	> 64	> 64			
CCOc1cccc(-c2cc(COc3ccc(F)c(C(N)=O)c3F)no2)c1	> 64	> 64	> 64	32 (≈ 85.5 µM)	> 64	> 64	> 64			
CCCCOc1cccc(-c2cc(COc3ccc(F)c(C(N)=O)c3F)on2)c1	> 64	> 64	> 64	64 (≈ 159 µM)	> 64	> 64	> 64			
CCCCC(CC)COc1ccc(F)c(C(N)=O)c1F (stereo not given)										4 (≈ 14 µM)
Nc1nonc1C(=O)N/N=C/c1cc(Cl)cc(Cl)c1O										16 (≈ 50.6 µM)
